Test results published in ChEMBL document CHEMBL4033754, “Antiobesity Effect of a Short-Length Peptide YY Analogue after Continuous Administration in Mice” (ACS Med Chem Lett, 2017).
Activity calls are given as the source filed them. No cut-off for these calls is given here. Where a SMILES comes first, the peptide text is derived from it. [ ]: non-standard residue; d: D form. The star is where a group is joined. ξ: configuration not given here. ξCha = NC(CC1CCCCC1)C(=O)O; Aib = CC(C)(N)C(=O)O; Bz = O=C(c1ccccc1)*

How the values were obtained:
[1] = Mean residence time in C57BL/6J mouse at 1 mg/kg, iv after 24 hrs by LC-MS/MS analysis; assay type: ADME, organism-based; settings: in vivo
How it was run: (§1)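 Single 1 mg/kg dose, intravenous or subcutaneous, to C57BL/6J mice. Blood sampled at 5, 10, 15, 30 min and 1, 3, 6, 8, 24 h post-dose. Plasma peptide quantified by LC/MS/MS. Parameters derived from the mean (n = 3) plasma concentration–time profile.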

[2] = test system: Mus musculus; experiment: Mean absorption time in C57BL/6J mouse at 1 mg/kg through subcutaneous administration after 24 hrs by LC-MS/MS analysis; assay type: ADME, organism-based; settings: in vivo, sc; how it was run: as §1
[3] = Plasma concentration in C57BL/6J mouse at 1 mg/kg, iv after 5 mins by LC-MS/MS analysis; assay type: ADME, organism-based; how it was run: as §1
[4] = test system: Mus musculus; experiment: AUC (0 to 24 hrs) in C57BL/6J mouse at 1 mg/kg, iv by LC-MS/MS analysis; assay type: ADME, organism-based; design: dose 1 mg/kg, time < 24 hr, route intravenous; settings: in vivo; how it was run: as §1
[5] = Volume of distribution at steady state in C57BL/6J mouse at 1 mg/kg, iv after 24 hrs by LC-MS/MS analysis; assay type: ADME, organism-based; settings: in vivo, read-out: Vdss; how it was run: as §1
[6] = test system: Mus musculus; experiment: Total clearance in C57BL/6J mouse at 1 mg/kg, iv after 24 hrs by LC-MS/MS analysis; assay type: ADME, organism-based; settings: in vivo; how it was run: as §1
[7] = Cmax in C57BL/6J mouse at 1 mg/kg through subcutaneous administration after 24 hrs by LC-MS/MS analysis; assay type: ADME, organism-based; design: dose 1 mg/kg, route subcutaneous; settings: in vivo, sc; how it was run: as §1
[8] = Tmax in C57BL/6J mouse at 1 mg/kg through subcutaneous administration after 24 hrs by LC-MS/MS analysis; assay type: ADME, organism-based; settings: in vivo, sc; how it was run: as §1
[9] = AUC (0 to 24 hrs) in C57BL/6J mouse at 1 mg/kg through subcutaneous administration after 24 hrs by LC-MS/MS analysis; assay type: ADME, organism-based; design: time < 24 hr, dose 1 mg/kg, route subcutaneous; settings: in vivo, sc; how it was run: as §1
[10] = Mean residence time in C57BL/6J mouse at 1 mg/kg through subcutaneous administration after 24 hrs by LC-MS/MS analysis; assay type: ADME, organism-based; settings: in vivo, sc; how it was run: as §1
[11] = test system: Mus musculus; experiment: Antiobesity activity in diet-induced obese C57BL/6J mouse model assessed as reduction in body weight at 1 mg/kg administered via subcutaneous osmotic pumps for 6 to 7 days relative to control; assay type: functional; design: scale not given: the % may be the effect or the level left
How it was run: (§2)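 Male C57BL/6J DIO mice received peptides at 1 mg/(kg·day) by continuous subcutaneous osmotic pump for 6–7 days (n = 6 per group). Body weight reduction expressed as a percentage versus vehicle.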

[12] = test system: Mus musculus; experiment: Antiobesity activity in diet-induced obese C57BL/6J mouse assessed as reduction in body weight at 1 mg/kg administered via subcutaneous osmotic pumps for 7 days relative to control; assay type: functional; design: scale not given: the % may be the effect or the level left; how it was run: as §2
[13] = test system: Mus musculus; experiment: Anorectic activity in lean mouse assessed as inhibition of food intake at 300 nmol/kg through bolus subcutaneous administration relative to control; assay type: functional; settings: sc
[14] = test system: Mus musculus; experiment: Antiobesity activity in lean C57BL/6J mouse assessed as inhibition of food intake at 1 mg/kg administered via subcutaneous osmotic pumps for 3 continuous days relative to control; settings: sc
[15] = test system: Mus musculus; experiment: Antiobesity activity in lean C57BL/6J mouse assessed as inhibition of food intake at 0.3 mg/kg administered via subcutaneous osmotic pumps for 3 continuous days relative to control; settings: sc
[16] = test system: Mus musculus; experiment: Antiobesity activity in diet-induced obese C57BL/6J mouse assessed as inhibition of food intake at 1 mg/kg administered via subcutaneous osmotic pumps for 7 days measured on day 4 of dosing; assay type: functional, organism-based
How it was run: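 DIO mice given peptides continuously by subcutaneous osmotic pump for 7 days (n = 6), with body weight and cumulative food intake tracked daily. Statistics versus vehicle by Student's t test or Aspin-Welch test.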

[17] = Bioavailability in C57BL/6J mouse at 1 mg/kg through subcutaneous administration after 24 hrs by LC-MS/MS analysis; assay type: ADME, organism-based; settings: in vivo, sc; how it was run: as §1
[18] = molecular target: T1, Neuropeptide Y receptor type 2 (Homo sapiens, UniProt P49146); experiment: Displacement of [125I]-PYY from human Y2R expressed in CHO cell membranes after 60 mins by liquid scintillation method
T1 sequence (P49146 whole entry): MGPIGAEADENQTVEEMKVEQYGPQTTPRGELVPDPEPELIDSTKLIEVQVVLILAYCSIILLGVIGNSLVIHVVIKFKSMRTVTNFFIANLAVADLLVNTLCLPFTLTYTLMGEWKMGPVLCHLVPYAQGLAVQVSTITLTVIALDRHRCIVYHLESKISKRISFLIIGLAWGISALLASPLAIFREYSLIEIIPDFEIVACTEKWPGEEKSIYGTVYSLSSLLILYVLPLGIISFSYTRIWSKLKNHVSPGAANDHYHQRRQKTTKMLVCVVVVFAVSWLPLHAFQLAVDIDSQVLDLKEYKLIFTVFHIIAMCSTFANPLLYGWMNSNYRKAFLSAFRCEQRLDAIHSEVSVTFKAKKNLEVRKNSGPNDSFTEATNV

[19] = molecular target: T1, Neuropeptide Y receptor type 2; experiment: Agonist activity at human Y2R expressed in CHO cell membranes assessed as [35S]GTPgammaS binding after 120 mins by liquid scintillation method; assay type: functional
[20] = test system: Mus musculus; experiment: Anorectic activity in lean mouse assessed as inhibition of food intake at 1000 nmol/kg through bolus subcutaneous administration relative to control; assay type: functional; settings: sc

Row | Compound | MRT [1] | MAT [2] | concentration at 5 min [3] | AUC [4] | Vd [5] | CL [6] | Cmax [7] | Tmax [8] | AUC(0-t) at 24 h [9] | MRT [10] | Activity [11] | Activity [12] | inhibition in vivo at 0.3 µmol/kg [13] | inhibition in vivo at 1 mg/kg [14] | inhibition in vivo at 0.3 mg/kg [15] | inhibition [16] | bioavailability [17] | IC50 [18] | EC50 [19] | inhibition in vivo at 1 µmol/kg [20]
1 | CC(=O)N[C@@H](CO)C(=O)N1C[C@@H](O)C[C@@H]1C(=O)N[C@@H](CCCNC(=N)N)C(=O)N[C@@H](Cc1cnc[nH]1)C(=O)N[C@@H](CC1CCCCC1)C(=O)N[C@@H](CC1CCCCC1)C(=O)N[C@@H](CC(N)=O)C(=O)N[C@@H](CC(C)C)C(=O)NC(C)(C)C(=O)N[C@H](C(=O)N[C@@H](CCCNC(=N)N)C(=O)N[C@@H](CCC(N)=O)C(=O)N[C@@H](CCCNC(=N)N)C(=O)N[C@@H](CC1CCCCC1)C(N)=O)[C@@H](C)O [listing 1 of 2 here] | 10.8 min | 0.14 h | 935 nM | 0.18 µM·h | 0.533 L/kg | 49.47 mL/min/kg | 98.1 nM | 10.2 min | 0.0336 µM·h | 19.2 min | – | – | – | – | – | – | – | – | – | –
2 | CC(=O)N[C@@H](CO)C(=O)N1C[C@@H](O)C[C@@H]1C(=O)N[C@@H](CCCNC(=N)N)C(=O)N[C@@H](Cc1cnc[nH]1)C(=O)N[C@@H](CC1CCCCC1)C(=O)N[C@@H](CC1CCCCC1)C(=O)N[C@@H](CC(N)=O)C(=O)N[C@@H](CC(C)C)C(=O)NC(C)(C)C(=O)N[C@H](C(=O)N[C@@H](CCCNC(=N)N)C(=O)N[C@@H](CCC(N)=O)C(=O)N[C@@H](CCCNC(=N)N)C(=O)N[C@@H](CC1CCCCC1)C(N)=O)[C@@H](C)O [listing 2 of 2 here] | – | – | – | – | – | – | – | – | – | – | -10.2% | 7.4% | 23% | 79% | 47% | – | – | – | – | –
3 | CC(=O)N[C@@H](CO)C(=O)N1C[C@@H](O)C[C@@H]1C(=O)N[C@@H](CCCNC(=N)N)C(=O)N[C@@H](Cc1cnc[nH]1)C(=O)NC(CC1CCCCC1)C(=O)NC(CC1CCCCC1)C(=O)N[C@@H](CC(N)=O)C(=O)N[C@@H](CC(C)C)C(=O)NC(C)(C)C(=O)N[C@H](C(=O)N[C@@H](CCCNC(=N)N)C(=O)N[C@@H](CCC(N)=O)C(=O)N[C@@H](CCCNC(=N)N)C(=O)NC(CC1CCCCC1)C(N)=O)[C@@H](C)O (stereo partly specified) | – | – | – | – | – | – | – | – | – | – | – | – | – | – | – | Active | – | – | – | –
4 | CC(C)C[C@H](NC(=O)[C@H](CC(N)=O)NC(=O)C(CC1CCCCC1)NC(=O)C(CC1CCCCC1)NC(=O)[C@H](Cc1cnc[nH]1)NC(=O)[C@H](CCCNC(=N)N)NC(=O)c1ccccc1)C(=O)NC(C)(C)C(=O)N[C@H](C(=O)N[C@@H](CCCNC(=N)N)C(=O)N[C@@H](CCC(N)=O)C(=O)N[C@@H](CCCNC(=N)N)C(=O)NC(CC1CCCCC1)C(N)=O)[C@@H](C)O (stereo partly specified) (Bz-RH[ξCha][ξCha]NL[Aib]TRQR[ξCha]-NH2) | 27 min | 2.72 h | 7550 nM | 3.56 µM·h | 0.073 L/kg | 2.7 mL/min/kg | 75.6 nM | 15 min | 0.209 µM·h | 190 min | 0.4% | – | – | – | – | – | 5.9% | 7.4 nM | 2 nM | 20%
